Active and inactive are the calls of the source. The rule behind the calls is not given here.
What was measured:
HT-29 = experiment: Antiproliferative activity against human HT-29 cells after 72 hrs by (3-(4,5-dimethylthiazol-2-yl)-2,5-diphenyltetrazolium bromide test; assay type: functional, cell-based; details: HT-29, 72 h
Jurkat [1] = experiment: Antiproliferative activity against human Jurkat cells after 72 hrs by (3-(4,5-dimethylthiazol-2-yl)-2,5-diphenyltetrazolium bromide test; assay type: functional, cell-based
In short: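 Jurkat, RS4;11 and HL-60 cells grown in RPMI-1640; MCF-7, A549, HeLa and HT-29 cells grown in DMEM; both media with 10% FBS and penicillin/streptomycin. 8 × 10^3 cells per well were preincubated 18 h at 37 °C, 5% CO2, then exposed 72 h to a concentration range (DMSO ≤0.25%). Read-out was MTT; IC50 was taken against cells given the maximum DMSO. Mean ± SE of at least three experiments.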

HeLa [2] = experiment: Induction of cell cycle arrest in human HeLa cells assessed as cell arrest at G2/M phase after 24 hrs by propidium iodide based flow cytometric analysis; assay type: functional
In short: (§1)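 HeLa or Jurkat cells (5 × 10^5) treated 24 h. Cells fixed in ice-cold 70% ethanol, lysed with RNase A and 0.1% Triton X-100, and stained with propidium iodide. DNA content analyzed by flow cytometry to give cell-cycle phase distribution.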

Jurkat [3] = experiment: Induction of cells cycle arrest in human Jurkat cells assessed as cell arrest at G2/M phase at > 60 nM after 24 hrs by propidium iodide based flow cytometric analysis; assay type: functional; in short: as §1
HeLa [4] = experiment: Induction of cell cycle arrest in human HeLa cells assessed as increase in cyclin B expression at 250 nM after 24 hrs by Western blot analysis; assay type: functional, cell-based
In short: (§2)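 HeLa cells treated 24 or 48 h. Lysates cleared at 15000g, and 10 μg protein run on 7.5–15% SDS-PAGE and blotted to PVDF. Membranes blocked in 5% BSA and probed for cyclin B, p-cdc2 Tyr15 and cdc25c, then detected with peroxidase secondary and ECL. Blots stripped and reprobed for β-actin as loading control.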

HeLa [5] = experiment: Induction of cell cycle arrest in human HeLa cells assessed as decrease in p-cdc2 Tyr15 expression at 100 to 250 nM after 48 hrs by Western blot analysis; assay type: functional, cell-based; in short: as §2
HeLa [6] = experiment: Induction of apoptosis in human HeLa cells assessed as increase in ROS production at 100 to […] after 24 to 48 hrs by H2-DCFDA based flow cytometry; assay type: functional, cell-based
In short: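 HeLa cells treated 24 or 48 h, then loaded with H2-DCFDA. ROS measured by flow cytometry. Three independent experiments.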

HeLa [7] = experiment: Induction of apoptosis in human HeLa cells assessed as caspase 3 activation after 24 to 48 hrs by Western blot analysis; assay type: functional, cell-based
In short: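 HeLa lysates prepared after the indicated times. 10 μg protein separated by SDS-PAGE on PVDF blots. Primary antibodies (2 h, room temperature) against PARP, caspase-3, cleaved caspase-9, Bcl-2 and Mcl-1, then peroxidase secondary with ECL detection. β-Actin reprobe used as loading control.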

HeLa [8] = experiment: Induction of apoptosis in human HeLa cells assessed as caspase 9 activation at 100 to 250 nM by Western blot analysis; details: TDE = time-dependent effect
HeLa [9] = experiment: Induction of apoptosis in human HeLa cells assessed as PARP cleavage at 100 to 250 nM after 24 to 48 hrs by Western blot analysis
Mus musculus [10] = experiment: In vivo antitumor activity against mouse BNL 1ME A.7R.1 cells allografted in Balb/c mouse assessed as reduction in tumor growth at 10 mg/kg, ip up to 8 days relative to vehicle treated control; assay type: functional, organism-based; design: dose 10 mg/kg
In short: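 Male Balb/c mice (8 weeks old) implanted s.c. in the dorsal region with 10^7 BNL 1ME A.7R.1 cells in PBS. Dosed i.p. daily from the second day at 5 or 10 mg/kg, in vehicle of 0.9% NaCl with 5% PEG 400 and 0.5% Tween 80 (7 μL/g). Tumors measured daily with calipers for 7 days, volume = AB²/2. Five mice per group.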

Mus musculus [11] = experiment: In vivo antitumor activity against mouse BNL 1ME A.7R.1 cells allografted in Balb/c mouse assessed as reduction in tumor growth at 5 mg/kg, ip up to 8 days relative to vehicle treated control; assay type: functional, organism-based; design: dose 5 mg/kg
In short: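 Male Balb/c mice, 8 weeks old, received 10^7 BNL 1ME A.7R.1 cells in 200 μL PBS subcutaneously in the dorsal region. Mice were randomised into groups of 5 and dosed ip daily from day 2. Vehicle was 0.9% NaCl with 5% PEG 400 and 0.5% Tween 80, at 7 μL/g. Tumours were measured daily by caliper for 7 days; V = AB²/2.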

HUVEC [12] = experiment: Antivascular activity in HUVEC assessed as inhibition of endothelial cell migration to tumor site at 25 nM after 6 hrs by wound-healing assay; assay type: functional, cell-based; details: Homo sapiens
In short: (§3)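 Scratch assay: confluent HUVEC monolayer on 0.1% collagen I wounded with a pipette tip and washed with PBS. Cells treated with compound and photographed at set times. Wound width measured in four areas and compared with the initial width to give gap closure. Three independent experiments.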

HUVEC [13] = experiment: Antivascular activity in HUVEC assessed as inhibition of endothelial cell migration to tumor site at 5 nM after 24 hrs by wound-healing assay; assay type: functional, cell-based; details: Homo sapiens; in short: as §3
HUVEC [14] = experiment: Antivascular activity in HUVEC assessed as distruption of capillary like tube formation at 5 to 25 nM after 1 hr by matrigel assay; assay type: functional, cell-based; details: Homo sapiens
In short: (§4)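 Tube-disruption assay: HUVECs (passages 1–6) plated on gelled Matrigel and allowed 6 h to form capillary-like networks. Compound then added to the preformed networks for 1 or 3 h. Five fields per well photographed. Area covered, total network length, mesh number and branching points measured as percent change from complete-medium controls. Three independent experiments.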

HUVEC [15] = experiment: Antivascular activity in HUVEC assessed as distruption of capillary like tube formation at 5 to 25 nM after 3 hrs by matrigel assay; assay type: functional, cell-based; details: Homo sapiens; in short: as §4
HUVEC [16] = experiment: Cytotoxicity against HUVEC cells at 5 to 25 nM; assay type: cell-based; details: human, 0.025 µM
Chorioallantoic membrane [17] = experiment: Induction of blood vessel formation in chick embryo chorioallantoic membrane (CAM) at 100 pmol/egg; assay type: functional, tissue-based; details: Gallus gallus
Chorioallantoic membrane [18] = experiment: Antivascular activity in chick embryo chorioallantoic membrane (CAM) assessed as inhibition of FGF-induced blood vessel formation at 1 pmol/egg by microscopically measured on day 11; assay type: functional, tissue-based; details: Gallus gallus
In short: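 CAM assay: alginate sponges carrying FGF plus compound (0.1–1.0 pmol per pellet) grafted onto the CAM of fertilized chicken eggs on day 11 of development. Blood vessels converging toward the implant counted under a stereomicroscope at 5× after 72 h (day 14). At least six eggs per group.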

[19] = Antivascular activity in mouse B16-BL6 cells allografted in C57/BL6 mouse assessed as reduction blood vessel formation in tumor measured at 30 mg/kg, ip after 24 hrs; assay type: functional; details: route intraperitoneal
In short: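 C57BL/6 mice (6 weeks old) given 10^5 BL6-B16 melanoma cells s.c. in the dorsolateral flank in PBS. At 300 mm3 tumor volume, single i.p. dose of 30 mg/kg in DMSO. Tumors harvested 24 h later, frozen in OCT and cut into 4–5 μm sections. CD31-positive vessels counted in 5 fields per section (40× objective). Five mice per group.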

Structure (SMILES)	IC50 (HT-29)	IC50 (Jurkat [1])	Activity (HeLa [2])	Activity (Jurkat [3])	Activity (HeLa [4])	inhibition (HeLa [5])	Activity (HeLa [6])	Activity (HeLa [7])	Activity (HeLa [8])	Activity (HeLa [9])	Activity (Mus musculus [10])	Activity (Mus musculus [11])	Activity (HUVEC [12])	Activity (HUVEC [13])	Activity (HUVEC [14])	Activity (HUVEC [15])	Activity (HUVEC [16])	Activity (Chorioallantoic membrane [17])	inhibition (Chorioallantoic membrane [18])	inhibition in vivo at 30 mg/kg [19]
CCOC(=O)c1oc2cc(OC)ccc2c1Nc1cc(OC)c(OC)c(OC)c1	17 nM	22 nM	Dose-dependent effect	>70%	Active	Active	Active	Dose-dependent effect	tde	Active										
COC(=O)c1oc2cc(OC)ccc2c1Nc1cc(OC)c(OC)c(OC)c1	3 nM	8 nM	Dose-dependent effect	>70%	Active	Active	Active	Dose-dependent effect	tde	Active	Active	inactive	Active	Active	Active	Active	Non-toxic	inactive	Active	20%

From ChEMBL document CHEMBL3425408, “Design, synthesis, in vitro, and in vivo anticancer and antiangiogenic activity of novel 3-arylaminobenzofuran derivatives targeting the colchicine site on tubulin” (J Med Chem, 2015)
